Compound activity deposited in PubChem BioAssay by several laboratories.
Most compounds without a hit are left out; they make up all but 4.5% or so of the library.
CHOP inhibitor: inhibitors of CHOP promoter induction, primary screen, cell-based, unfolded protein response, luciferase reporter. hit rate 3.8% among 220,000. CHO-K1 CHOP-promoter luciferase, tunicamycin-induced, 15-18 h. AID 2732, 2010. inhibition, % at 10 µM;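 active = compounds that reduced the stress-induced luciferase reporter signal by more than about 70% of percent inhibition, limit read from the data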;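 note: 0% = tunicamycin plus vehicle and 100% = wells without tunicamycin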
XBP1 UPR activ: activators of adaptive XBP1 UPR arm, primary screen, cell-based, CHO-XBP1 luciferase reporter, luminescence, uHTS; hit rate 0.33% among 330,000; AID 463104, 2010; IRE1-XBP1 UPR activation; percent of tunicamycin response, DMSO as zero; activation, % at 20 µM;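 active = versus positive control, 20 µM dose yields 30% or more activation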;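 note: 100% = tunicamycin at 10 µg/mL and 0% = DMSO only wells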
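Material: CHO cell line with stable XBP1 luciferase reporter; schedule: 16-18 h cell attachment at 37 °C, then 6 h compound exposure; signal: glow luminescence from Steady-Glo reagent; medium: serum-containing F12 medium, 10% FBS; benchmarks: tunicamycin 10 µg/mL and vehicle-only wells; read-out: percent activation relative to tunicamycin reference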
M18AAP inhibitor: PfM18AAP inhibitors, malaria aminopeptidase, primary screen, biochemical, QFRET, recombinant enzyme | H-Glu-NHMec fluorogenic cleavage | M18 aspartyl aminopeptidase (Plasmodium falciparum 3D7) | inhibition, % at 7.35 µM | hit rate 1.2% among 290,000 | AID 1822, 2009;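 active = inhibition above the campaign mean inhibition over all tested compounds plus 3 SD, cut at about 28% in these data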;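 note: 0% = plate median of test compound wells and 100% = 2 mM ZnCl2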
NS3 helicase inh: inhibitors of HCV NS3 helicase, primary screen, biochemical, Cy5 molecular beacon fluorescence | Hepatitis C virus NS3 helicase | NS3 helicase DNA unwinding | inhibition, % at 10.9 µM | hit rate 0.56% among 290,000;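 active = inhibition above the mean of all tested compounds plus 3 SD, set per campaign, cut at about 35% in these data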;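 note: 0% = DMSO wells and 100% = thioflavine S control wells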
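Material: hepatitis C virus NS3 helicase domain fragment enzyme; measured by: Cy5 fluorescence, 0 and 60 min reads; control set: DMSO and thioflavine S; incubation: 60 min unwinding reaction at 25 °C after ATP addition; read-out basis: % inhibition from 60/0 min fluorescence ratio, DMSO 0%, thioflavine S 100%; repeats: singlicate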
UPR CHOP act: activators of apoptotic CHOP UPR arm, primary screen, cell-based, CHO-CHOP luciferase reporter, luminescence, uHTS. UPR activation; percent of tunicamycin response over DMSO baseline. activation, % at 10 µM. hit rate 0.34% among 330,000. AID 449763, 2010;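 active = at 10 µM dose, activation of 40% or more, normalized to positive control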;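 note: 100% = tunicamycin at 10 µg/mL and 0% = DMSO alone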
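measured by = luciferase luminescence | assay system = CHO-CHOP cells, stable luciferase reporter of PERK-eIF2a-CHOP signalling | amount = 500 reporter cells seeded per well | timing = 6 h compound exposure at 37 °C after overnight seeding | controls = positive tunicamycin 10 µg/mL, negative DMSO alone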
p97 inhibitor: inhibitors of human p97 ATPase, primary screen, biochemical. Transitional endoplasmic reticulum ATPase (Homo sapiens), P55072. recombinant p97 ATPase, Kinase-Glo ATP luminescence, 3 h. inhibition, % at 8 µM. hit rate 0.42% among 220,000. AID 1481, 2009; in the data active = inhibition above about 15%;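 note: 0% = DMSO vehicle and 100% = wells lacking enzyme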
Starred values were filed as active, the others as inactive; nt = not tested or not shown.

SMILES | CHOP inhibitor | XBP1 UPR activ | M18AAP inhibitor | NS3 helicase inh | UPR CHOP act | p97 inhibitor
CCCOc1cccc(-c2cc(C(=O)N/N=C/c3cccnc3)c3ccccc3n2)c1 | nt | -1 | -3 | -12 | 3 | nt
COc1ccccc1C(=O)N/C(=C\c1ccccc1)C(=O)NCc1ccco1 | nt | -2 | 8 | 23 | 3 | nt
Cc1cc(Cl)ccc1OCCCC(=O)Nc1ccc(S(=O)(=O)Nc2ncccn2)cc1 | nt | -3 | 2 | -6 | 0 | nt
Cc1ccccc1/C=C1\OC(=O)c2ccccc21 | 87* | 3 | 2 | -2 | 5 | 0
CCCCCCOC(=O)C(C#N)c1nc2ccccc2nc1N1CCOCC1 (stereo unspecified) | 94* | -1 | -2 | -3 | -1 | -3
O=C(CSCc1ccccc1Br)NNC(=S)NCc1ccco1 | nt | -6 | 29* | 0 | 0 | nt
CCOC(=O)[C@@H]1[C@H]2COc3cc(OC)ccc3[C@H]2N2C(=O)N(c3ccc(C)cc3)C(=O)[C@@]12C | nt | -1 | -3 | -22 | 0 | nt
O=C(COC(=O)Cc1ccccc1F)NC(=O)NC1CCCC1 | nt | 0 | nt | nt | 0 | nt
CCOc1ccc(-c2nnn(CC(=O)Nc3cc(OC)ccc3OC)n2)cc1OCC | 39 | 3 | -12 | -6 | 0 | 1
CCOc1ccccc1C1C(C#N)=C(SCC(=O)OC)NC(=O)C1C(=O)OC (stereo unspecified) | 80* | -1 | 2 | 4 | 3 | 2
CCOc1nc(Nc2ccc(OC)cc2)nc(OCC)n1 | 20 | -2 | 5 | 0 | -1 | -4
Cc1ccc(CN2[C@@H](CC3CCCCC3)COCCS2(=O)=O)cc1 | nt | 0 | 1 | 6 | -1 | nt
Cc1ccc(NC(=O)CSc2nc3ccc(Nc4nc(N5CCOCC5)nc(N5CCOCC5)n4)cc3s2)cc1 | nt | 78* | -6 | 10 | 4 | nt
CC(=O)c1ccc(N2CCN(c3ncc(C(F)(F)F)cc3Cl)CC2)cc1 | 79* | -1 | -2 | 6 | 2 | -3
O=C(COC(=O)c1cc(=O)[nH]c2ccccc12)c1ccc(Br)cc1 | 72* | -2 | 3 | 3 | 3 | 4
CCCc1cc(=O)[nH]c(SCC(=O)Nc2sc3c(c2C#N)CCC(C)C3)n1 (stereo unspecified) | 1 | 3 | 8 | 28 | 1 | 0
O=[N+]([O-])c1ccc(N=Nc2c(Cl)cc(O)cc2Cl)cc1 | 102* | nt | 6 | 9 | nt | -7
COc1cc(CC(=O)N(C)CC(=O)Nc2cc(C)ccc2C)cc(OC)c1OC | nt | -1 | 5 | -9 | -1 | nt
O/N=C(\c1ccc(Cl)cc1)c1cc2ccccc2o1 | 85* | 1 | 5 | -11 | 1 | 0
COCCNC(=O)c1cccc(Nc2nc(-c3ccccc3)c3cc(Cl)ccc3n2)c1 | 82* | 12 | 0 | -4 | 1 | 5
CCOC(=O)c1cnc2c(OC)cccc2c1N1CCN(c2ccc(OC)cc2)CC1 | 83* | -3 | 4 | -12 | 0 | -2
Cc1cccc(CSCCNC(=O)COc2ccc(Cl)cc2)c1 | 87* | -4 | -15 | 4 | -2 | -10
COc1ccc(-c2cc(C(F)(F)F)nc(NCc3cccs3)n2)cc1 | 18 | -1 | -2 | 11 | 1 | -2
COc1ccc(-c2nc3cccc(C)n3c2NCC2CCCO2)cc1O (stereo unspecified) | -7 | -3 | 10 | 1 | 0 | 5
CC(=O)Nc1ccc(NC(=O)COC(=O)C2CCCCC2)cc1 | nt | 4 | nt | nt | 1 | nt
SMILES | CHOP inhibitor | XBP1 UPR activ | M18AAP inhibitor | NS3 helicase inh | UPR CHOP act | p97 inhibitor
Oc1ccccc1C(=S)N1CCN(C(=S)c2ccccc2O)CC1 | nt | -6 | 29* | 31 | 0 | nt
C=CCc1cccc(C=Nc2c[nH]c(=O)[nH]c2=O)c1O | nt | -2 | 6 | -1 | 2 | nt
Nn1cc(-c2ccccc2)nc1SCC(=O)Nc1ccc(S(N)(=O)=O)cc1 | 17 | -5 | -14 | -8 | -1 | 4
CCCC(=O)Nc1c2c(nn1-c1ccc([N+](=O)[O-])cc1)CS(=O)(=O)C2 | nt | 1 | 1 | 8 | 3 | nt
COC(=O)c1ccc(CNC(=O)COC(=O)/C=C/c2cc(OC)c(OC)c(OC)c2)cc1 | nt | 1 | nt | nt | 0 | nt
COCCN(C(=O)COc1ccccc1C#N)c1c(N)n(Cc2ccccc2)c(=O)[nH]c1=O | nt | -1 | nt | nt | 2 | nt
